This sample holds only a part of the variants without activity.
B1: tRNA (parent)
chain: GUUCCGUUGGCGUAAUGGUAACGCGUCUCCCUCCUAAGGAGAAGACUGCGGGUUCGAGUCCCGUACGGAACG

Variants of: B1
Assay: yeast fitness relative to wild type (ratio to wild type); higher = fitter; tRNA-Arg(CCU), competitive growth, 37 C, YPD
In short: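 Changes in genotype frequencies gave Darwinian fitness relative to wild type. Frequencies were read by 100-nucleotide paired-end sequencing of gene amplicons before and after pooled Saccharomyces cerevisiae strains, carrying tRNA-Arg(CCU) gene variants at the native locus, were competed in YPD at 37°C for 24 hours in six replicates. A genotype was kept only with ≥ 100 starting reads, and estimates < 0.5 were set to 0.5.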

Variant	yeast fitness
G9C C27U C33G A37G C66U	≤ 0.5
C11G A20U C30G C66U	≤ 0.5
G41A U53G U59A C62G	≤ 0.5
G12A U13C C27G C31U C34A	≤ 0.5
U16A C24U C62U	0.692
G12A G39A G68A	0.528
C46G C49A U54C G58C	≤ 0.5
C46A G48A U64G	0.951
A14G C31G A37U A57C A69U	≤ 0.5
A20G A40C A42U A43C G50A	≤ 0.5
C11U U19C C22G G25C C33U G39C C62G	≤ 0.5
A15U C66U A69U	0.566
U32C C55U	0.651
C34A C49U C61G	≤ 0.5
C34U A36G C55A	≤ 0.5
U8C A43U G50C	≤ 0.5
C27G G48C C49G	0.503
C4U G9A G39A G44C	≤ 0.5
C33G G51C G68A A69C	0.607
A14C G17A G68A	0.522
A20C G56A G67A	0.577
A20G A65G A70C	0.694
C4G C5A C24U C61U C66U A70C	0.514
U53G A57G C62U	0.62

Variant	yeast fitness
A40G A42G	0.986
A14C C29U C33G	0.527
C4G C11G U64A	≤ 0.5
A45C C49U G56A	0.856
C4A C24G G44C C62G	≤ 0.5
A15U U19A A20G A40U A43U	0.542
U8C C29A C34G A36G A37G A40C U47A U64C	≤ 0.5
A45C U53A C60G	0.536
C5U U19A G48A	0.741
G48A A70C	0.956
U13G A20G U53G C66U	≤ 0.5
U8A G12A C22A C31G G58A C61A	≤ 0.5
C5A U35C A36U	0.57
U16C A20U C24U C49A	≤ 0.5
A21U C46U C49U U54A	≤ 0.5
A40G C61U	0.741
G10A A21C C24A	≤ 0.5
A40U C49U C62U A69G	0.904
A21G G50A	1.14
A14C A37G A57G	0.625
U13G G25A U59C	0.681
G17A A21C	0.67
C31U C33A A43U G48A U53A	≤ 0.5
C11G A45C A65C	≤ 0.5

Variant	yeast fitness
C22U A37U U53G	≤ 0.5
G10C C34U A65G	≤ 0.5
C5A C27U G39C	≤ 0.5
C30G C61U A70G	0.603
U19A G44A A69C	0.685
G10A A37U C61G C66G	0.623
C11G U13G A21G	0.785
U2C G18A A36C A45U C49G	≤ 0.5
C11U A21U A69C	0.772
C22A U53G G56C G67C	≤ 0.5
U13A C30U C55G G58C	0.56
C5G A42U A70C	0.681
U16A C46G	0.951
G23C C24U A57C G63A C66G	≤ 0.5
U32G U35A G38C G51C C66U	0.579
C11G A37G G38A A45U A70G	≤ 0.5
U8C U16C C61G A69C	≤ 0.5
C4U U7A A36U A65G	0.535
G6A C66U G67A	0.661
G23C G25A C61U	0.536
C5G C29U G44C	≤ 0.5
C31U G48C	1
A36C G38C G52A	≤ 0.5
U13A C30U A45C	0.611

Variant	yeast fitness
C27A G39A A57G G68A	≤ 0.5
C34G A45G	0.657
A20G C34G C55G U59C C60U G67U	≤ 0.5
A15U C24G G38A	0.551
A21G C27G C29A G50A	≤ 0.5
U13C G44C G58A G68A	0.572
C5U A21C C31G C66U	0.528
G6A A14G C31U A36G	≤ 0.5
A40G C62U A65U	≤ 0.5
C11U C34U G48A	≤ 0.5
C27G C31G C61A	0.693
G9C C11A U47G U59A	≤ 0.5
C5A A20C C22A A36C A69C	≤ 0.5
C22G A37U A57C	≤ 0.5
C5U C27G U35G G44A	≤ 0.5
U16A U54A	0.573
G38C G48A	0.744
C4U C31U A37U G67A G68A	≤ 0.5
U3G U8C C61G G63C	≤ 0.5
U19G G38C	0.637
G9C G17A C27U	≤ 0.5
G10A C11A A15C C24A C34A C46G	0.559
A14U C46G G63A	0.53
G10A G17A U28C C31G G67C	≤ 0.5

Variant	yeast fitness
U3C G58A G68C	0.59
C4G C34G G56A U59A	≤ 0.5
C34U C60G A69G	≤ 0.5
U8C U54G U64A	0.543
U3A A43C	0.883
A14C A36U A37G G52A A65U A70C	≤ 0.5
C11G U16C A21U C30G G50C	≤ 0.5
U7G G25A C49G	0.542
U2A G6A C11U C31G A69U	≤ 0.5
U16G A45U U54C U64A	≤ 0.5
U19C G41C	0.987
G25A U47C C60U	0.587
G6C A15C C46A	0.504
U8G A37C G68A	≤ 0.5
G9A U59A	0.936
C5A G18A G52A C55G	0.526
U28A G51A A57U	0.598
C5G C29A C30U U35A C55G G56C	≤ 0.5
C22U U26A U47C C62A	≤ 0.5
A14G U19A C34U C66U	0.538
G38A C62G A70U	≤ 0.5
G9C C31G A40C	0.597
A14C G25A C33G A36U A45G G52C	≤ 0.5
C4G U19G A69U	≤ 0.5

Variant	yeast fitness
U19C U26C G44A	0.521
A15C G17A G18A A36C C55U C66A	0.529
G6C G58C	1.01
A45C A69U	0.959
U32A G58C	0.651
C5G U53G A65G	≤ 0.5
A36U C46A	0.763
A20U U54A	0.699
A15U C22G G52C	0.529
C27U C31U U35C A36U C55A C66G	0.777
U8G C34G C55A C66U	≤ 0.5
A20G G38C A70U	0.57
C27A U28A	0.841
C5U U32G A36U	≤ 0.5
C5G U8G C11G	0.509
G17A G56C G58C G68A	≤ 0.5
C30A A36U A42G C60U A69C	≤ 0.5
U13A G41A G68C	0.504
C11U A36U G58A G67C	≤ 0.5
U26G U28A A45C	≤ 0.5
C4U G12A A40U A65C	≤ 0.5
U8A G10C C11U C24U A42C U47C	0.777
C11U C31G C34G A43U G68C	0.571
G18A C30U C55A	0.592

Variant	yeast fitness
A20G G41C	1.01
U16C A36U G63A	0.772
G10C A20U C27U C29U A40U C66U	≤ 0.5
U3A C4G G9A C11G A45U	≤ 0.5
C5G U35A A40G	≤ 0.5
G6C	1
A21C C29A G52C G68A	0.664
A40C G51A	0.84
U3C C4G A15U C33A G52C	≤ 0.5
U8C G9C C49U G68U	≤ 0.5
U32G C33G G50A U53G A69G A70C	≤ 0.5
U28G C30U	0.693
C11U C27G A43U	0.52
C4G G67A	0.913
A14G U26G G39A	≤ 0.5
C31G A69C	0.907
C61G C62G	0.741
A57U U64A	0.678
C5A A14G	0.912
C24A A43U A45C	≤ 0.5
C27U G38A C66U	0.623
A42U G51A C60G G63A	≤ 0.5
C5A G17U A69C A70G	≤ 0.5
